According to ChEMBL document CHEMBL1131116, “Design and synthesis of new potent C2-symmetric HIV-1 protease inhibitors. Use of L-mannaric acid as a peptidomimetic scaffold” (J Med Chem, 1998):
pIC50, pKi: −log10 of the molar value. Values after ≈ are worked out from the molar mass of the structure shown.

Legend:
[1] = molecular target: T1, Human immunodeficiency virus type 1 protease (Human immunodeficiency virus 1, UniProt Q72874); test: inhibitory activity against purified HIV-1 protease in a standardized spectrophotometric assay expressed in E. coli; ni=no inhibition
Summary of the method: (§1)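 Recombinant HIV-1 protease, cloned and heterologously expressed in E. coli, then purified. Inhibition was measured in a standardized spectrophotometric protease assay and reported as IC50 values.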

[2] = molecular target: T1, Human immunodeficiency virus type 1 protease; test: Inhibitory activity against purified HIV-1 protease in a standardized spectrophotometric assay expressed in E. uM; summary of the method: as §1
[3] = molecular target: T1, Human immunodeficiency virus type 1 protease; test: Inhibitory activity against purified HIV-1 protease expressed in Escherichia coli in sensitive fluorometric assay
[4] = molecular target: T1, Human immunodeficiency virus type 1 protease; test: inhibitory activity against purified HIV-1 protease in a standardized spectrophotometric assay expressed in Escherichia coli
[5] = system: MT4; test: In vitro anti-HIV activity in MT-4 cells by using an HIV cytopathic assay; format: functional; conditions: Homo sapiens, read-out: ED50 (the source's name)
Summary of the method: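 HIV cytopathic assay in MT-4 cells, with cell protection quantified by the vital dye XTT. ED50 (µg/mL), the 50% inhibitory concentration, was calculated from the percent cytoprotection for each compound.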

[6] = molecular target: T1, Human immunodeficiency virus type 1 protease; test: inhibitory activity against purified HIV-1 protease in a standardized spectrophotometric assay expressed in E. inhibition; summary of the method: as §1
[7] = molecular target: T1, Human immunodeficiency virus type 1 protease; test: inhibitory activity against purified HIV-1 protease in a standardized spectrophotometric assay expressed in E. coli; ni= no inhibition; summary of the method: as §1
[8] = molecular target: T1, Human immunodeficiency virus type 1 protease; test: inhibitory activity against purified HIV-1 protease in a standardized spectrophotometric assay expressed in E. coli; ni = no inhibition; summary of the method: as §1

Row | Compound | IC50 [1] | pKi [3] | other results
1 | O=C(NCc1ccccn1)[C@H](OCc1ccccc1)[C@H](O)[C@@H](O)[C@@H](OCc1ccccc1)C(=O)NCc1ccccn1 | Not Active |  | 
2 | Cc1cc(O)ccc1NC(=O)[C@H](OCc1ccccc1)[C@H](O)[C@@H](O)[C@@H](OCc1ccccc1)C(=O)Nc1ccc(O)cc1C |  |  | IC50 [2]: Not Active
3 | CNC(=O)C(NC(=O)[C@H](OCc1ccccc1)[C@H](O)[C@@H](O)[C@@H](OCc1ccccc1)C(=O)NC(C(=O)NC)c1cccc(F)c1)c1cccc(F)c1 (stereo partly drawn) | Not Active | 7.09 | 
4 | O=C(NCc1cccnc1)[C@H](OCc1ccccc1)[C@H](O)[C@@H](O)[C@@H](OCc1ccccc1)C(=O)NCc1cccnc1 | Not Active |  | 
5 | O=C(NCc1cncs1)[C@H](OCc1ccccc1)[C@H](O)[C@@H](O)[C@@H](OCc1ccccc1)C(=O)NCc1cncs1 |  | 5.15 | 
6 | O=C(NCc1ccncc1)[C@H](OCc1ccccc1)[C@H](O)[C@@H](O)[C@@H](OCc1ccccc1)C(=O)NCc1ccncc1 | Not Active |  | 
7 | O=C(NCCO)[C@H](OCc1ccccc1)[C@H](O)[C@@H](O)[C@@H](OCc1ccccc1)C(=O)NCCO | Not Active |  | 
8 | COC(=O)[C@@H](NC(=O)[C@H](OCc1ccccc1)[C@H](O)[C@@H](O)[C@@H](OCc1ccccc1)C(=O)N[C@H](C(=O)OC)C(C)C)C(C)C |  |  | pIC50 [4]: 5.30
9 | CC(C)c1nc(CN(C)C(=O)N[C@H](C(=O)N[C@@H](Cc2ccccc2)C[C@H](O)[C@H](Cc2ccccc2)NC(=O)OCc2cncs2)C(C)C)cs1 [RITONAVIR] |  |  | EC50 [5]: 0.05 µg/mL (≈ 0.0694 µM)
10 | CNC(=O)[C@H](Cc1ccccc1)NC(=O)[C@H](OCc1ccccc1)[C@H](O)[C@@H](O)[C@@H](OCc1ccccc1)C(=O)N[C@@H](Cc1ccccc1)C(=O)NC | Not Active | 6.85 | 
11 | CC(C)(C)NC(=O)[C@@H]1CN(Cc2cccnc2)CCN1C[C@@H](O)C[C@@H](Cc1ccccc1)C(=O)N[C@H]1c2ccccc2C[C@H]1O.O [INDINAVIR] |  |  | EC50 [5]: 0.04 µg/mL
12 | COC(=O)[C@H](CC(C)C)NC(=O)[C@H](OCc1ccccc1)[C@H](O)[C@@H](O)[C@@H](OCc1ccccc1)C(=O)N[C@@H](CC(C)C)C(=O)OC | Not Active |  | 
13 | O=C(N[C@@H]1c2ccccc2C[C@@H]1O)[C@H](OCc1ccccc1)[C@H](O)[C@@H](O)[C@@H](OCc1ccccc1)C(=O)N[C@H]1c2ccccc2C[C@H]1O |  | 9.70 | EC50 [5]: 0.06 µg/mL (≈ 0.0919 µM)
14 | CNC(=O)[C@@H](NC(=O)[C@H](OCc1ccccc1)[C@H](O)[C@@H](O)[C@@H](OCc1ccccc1)C(=O)N[C@H](C(=O)NC)C(C)C)C(C)C |  | 9.40 | EC50 [5]: 0.9 µg/mL (≈ 1.46 µM)
15 | Cc1c(O)cccc1NC(=O)[C@H](OCc1ccccc1)[C@H](O)[C@@H](O)[C@@H](OCc1ccccc1)C(=O)Nc1cccc(O)c1C |  |  | IC50 [2]: Not Active
16 | CNC(=O)[C@@H](NC(=O)[C@H](OCc1ccccc1)[C@H](O)[C@@H](O)[C@@H](OCc1ccccc1)C(=O)N[C@H](C(=O)NC)c1ccccc1)c1ccccc1 | Not Active |  | 
17 | CNC(=O)[C@H](CCSC)NC(=O)[C@H](OCc1ccccc1)[C@H](O)[C@@H](O)[C@@H](OCc1ccccc1)C(=O)N[C@@H](CCSC)C(=O)NC |  | 6.18 | 
18 | O=C(NCc1c(F)cccc1Cl)[C@H](OCc1ccccc1)[C@H](O)[C@@H](O)[C@@H](OCc1ccccc1)C(=O)NCc1c(F)cccc1Cl |  | 5.70 | 
19 | CNC(=O)C(NC(=O)[C@H](OCc1ccccc1)[C@H](O)[C@@H](O)[C@@H](OCc1ccccc1)C(=O)NC(C(=O)NC)[C@@H](C)O)[C@H](C)O (stereo partly drawn) | Not Active | 6.30 | 
20 | CC(C)[C@@H](CO)NC(=O)[C@H](OCc1ccccc1)[C@H](O)[C@@H](O)[C@@H](OCc1ccccc1)C(=O)N[C@H](CO)C(C)C |  |  | IC50 [6]: Not Active
21 | O=C(NC1c2ccccc2CC1O)[C@H](OCc1ccccc1)[C@H](O)[C@@H](O)[C@@H](OCc1ccccc1)C(=O)N[C@H]1c2ccccc2C[C@H]1O (single isomer, unassigned) | Not Active |  | 
22 | COC(=O)[C@H](Cc1ccccc1)NC(=O)[C@H](OCc1ccccc1)[C@H](O)[C@@H](O)[C@@H](OCc1ccccc1)C(=O)N[C@@H](Cc1ccccc1)C(=O)OC |  |  | IC50 [7]: Not Active
23 | CC(C)[C@H](NC(=O)[C@H](OCc1ccccc1)[C@H](O)[C@@H](O)[C@@H](OCc1ccccc1)C(=O)N[C@H](C(=O)OCc1ccccc1)C(C)C)C(=O)OCc1ccccc1 |  |  | IC50 [8]: Not Active
24 | Cc1ccc(NC(=O)[C@H](OCc2ccccc2)[C@H](O)[C@@H](O)[C@@H](OCc2ccccc2)C(=O)Nc2ccc(C)cc2O)c(O)c1 |  |  | IC50 [2]: Not Active
25 | CNC(=O)[C@H](Cc1ccc(O)cc1)NC(=O)[C@H](OCc1ccccc1)[C@H](O)[C@@H](O)[C@@H](OCc1ccccc1)C(=O)N[C@@H](Cc1ccc(O)cc1)C(=O)NC |  | 5.30 | IC50 [7]: Not Active
26 | CC[C@@H](C)C(NC(=O)[C@H](OCc1ccccc1)[C@H](O)[C@@H](O)[C@@H](OCc1ccccc1)C(=O)NC(C(=O)NC)[C@@H](C)CC)C(=O)NC (stereo partly drawn) |  | 9.05 | EC50 [5]: 1 µg/mL (≈ 1.56 µM)
